Results filed as inconclusive are left out.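 How the source made its calls, unless noted: active means cell viability at or below a set limit in both duplicate runs, the limit being the all-compound median minus 4 SD (cut at about 23% in these data, passing the limit was not always enough); inconclusive means no clear call, values can overlap the other calls; inactive means the rest.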
Assays:
[1] = OD615 S. cerevisiae growth inhibition, permissive medium, pilot counter-assay, permissive growth control for S. cerevisiae lifespan shortening project (AID 705;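 active means growth inhibition above 25% in both replicates, a cutoff set 3 SD above the mean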); conditions: OD615, 24 h, at 10 µM, hits give high values
Summary of the method: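 Material: engineered DeaD yeast; compound dosing: one dose 10 µM, DMSO 0.25% final; measure: yeast growth inhibition indicated by reduced 24 h OD615; detection: OD615 turbidity read; incubation: cells pre-grown 4 h, then 24 h compound exposure, 30 °C humidified; medium: permissive synthetic complete medium with raffinose and galactose carbon sources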

[2] = Restrictive medium S. cerevisiae growth inhibition, OD615, pilot screen of yeast lifespan reduction project, restrictive growth control (AID 706;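 active means growth inhibition above a set limit, 3 SD over mean compound inhibition, in both replicates, cut at about 43% in these data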;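 further: modified DeaD lifespan yeast strain shifted to restrictive glucose medium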); conditions: OD615, 48 h, at 10 µM, hits give high values
Summary of the method: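 material = engineered S. cerevisiae DeaD strain | medium = glucose-based CSMM-D restrictive medium | times = 4 h pre-incubation, 48 h exposure at 30 °C | technique = OD615 absorbance reading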

[3] = viability gain of MRP-1-high H69AR cells under doxorubicin, pilot screen, MRP-1 activator project, CellTiter-Glo, duplicate (AID 807;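 active means viability increase at or above a cutoff of the median across tested compounds plus 3 SD, cut at about 8.5% in these data, passing the limit was not always enough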;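 further: compound pretreatment 18-22 h then 72 h combined with doxorubicin; 0% = doxorubicin alone and 100% = vehicle without doxorubicin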); conditions: H69AR viability with doxorubicin, CellTiter-Glo luminescence; at 10 µM; hits give high values
[4] = growth suppression of beta-catenin knockout HCT116, pilot screen, human colon tumor cells (AID 823); conditions: CellTiter-Glo, 60 h, at 10 µM, hits give low values;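 further: 0% = wells killed by 20 µM Hyamine and 100% = untreated DMSO cell wells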
[5] = growth suppression of PTEN-deleted HCT116, pilot screen, cell-based, HCT116 clonal line, CellTiter-Glo (AID 824;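 active means viability at or below 27.92% in each of two runs, the all-compound median minus 4 SD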;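 further: 0% = 20 µM Hyamine control and 100% = vehicle cell control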); conditions: 60 h, at 10 µM, hits give low values
[6] = inhibitors of the yeast RAM network, pilot screen, dse1pr::URA3 reporter, 5-FOA selection (AID 869;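 active means inhibition over a set limit, the all-compound mean plus 3 SD, in both replicate runs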;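 further: 0% = DMSO wells with no growth and 100% = 10 µM 1-NA-PP1 with full growth; RAM network block rescues cells from 5-FOA so hits raise OD615 growth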); conditions: S. cerevisiae dse1pr::URA3 5-FOA growth, OD615, 2 d; at 10 µM; hits give high values; strain carries analog-sensitive mutant Cbk1 kinase
[7] = RAM signaling pathway blockade in yeast – S. cerevisiae, Pdr1DBD-CYC8 efflux-inhibited sensitized strain, primary screen (AID 1298;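 active means RAM network inhibition above 8.4% in each of two replicates, 3 SD over the compound average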;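 further: 0% = DMSO untreated cells without growth and 100% = 10 µM 1-NA-PP1 full growth; higher means more yeast growth rescued from 5-FOA killing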); conditions: S. cerevisiae cbk1-as DSE1-URA3 strain, 5-FOA growth OD615, 2 d; at 50 µM; hits give high values

Cc1cc(NCc2ccccc2)nc(-c2ccccc2O)n1
inactive: growth inhibition [1] -1.8% | growth inhibition [2] -4.48% | viability increase [3] -1.24% | viability [4] 69.5% | viability [5] 70% | inhibition [6] 0.345% | RAM network inhibition [7] 0.61%

Cc1sc2nc3ccc(N4CCCC4)nn3c(=O)c2c1C
inactive: growth inhibition [1] -0.905% | growth inhibition [2] 18.9% | viability increase [3] -2.12% | viability [4] 70.1% | viability [5] 75% | inhibition [6] 0.845% | RAM network inhibition [7] 2.93%

CCOC(=O)c1c(C)oc2cc(Br)c(OC(C)C(=O)OCC)cc12 (configuration not stated)
inactive: growth inhibition [1] -10.4% | growth inhibition [2] -5.88% | viability increase [3] -0.93% | viability [4] 85.4% | viability [5] 92% | inhibition [6] 1.76% | RAM network inhibition [7] 0.98%

CCOC(=O)C1CCN(C(=O)Cn2cc3c(n2)CCC(C)C3)CC1 (configuration not stated)
inactive: growth inhibition [1] -5.55% | growth inhibition [2] -0.07% | viability increase [3] 0.98% | viability [4] 97.6% | viability [5] 95.6% | inhibition [6] 1.87% | RAM network inhibition [7] 1.77%

COc1ccc(Cl)cc1NC(=O)c1cnc2sccn2c1=O
inactive: growth inhibition [1] -6.94% | growth inhibition [2] 9.97% | viability increase [3] -5.14% | viability [4] 82.9% | viability [5] 82.6% | inhibition [6] 4.45% | RAM network inhibition [7] 6.59%

Cc1cc(NC(=O)CSc2nnc(Cn3c(=O)sc4ccccc43)n2-c2ccccc2C)no1
inactive: growth inhibition [1] -0.97% | growth inhibition [2] -2.43% | viability increase [3] -1.05% | viability [4] 89% | viability [5] 87% | inhibition [6] 1.27% | RAM network inhibition [7] 7.59%

CCc1nnc(NC(=O)c2ccc(N3C(=O)CCC3=O)cc2)s1
inactive: growth inhibition [1] -9.63% | growth inhibition [2] -14.9% | viability increase [3] -1.98% | viability [4] 101% | viability [5] 94.7% | inhibition [6] 1.32% | RAM network inhibition [7] 2.48%

Cc1cccc2sc(NC(=O)CCNS(=O)(=O)c3cccc4nonc34)nc12
inactive: growth inhibition [1] -11.1% | growth inhibition [2] -6.5% | viability increase [3] -5.31% | viability [4] 86.1% | viability [5] 80.7% | inhibition [6] 2.71% | RAM network inhibition [7] 7.24%

N#CCCN1CCN(S(=O)(=O)c2ccc(S(=O)(=O)NCc3ccccc3)cc2)CC1
inactive: growth inhibition [1] -3.28% | growth inhibition [2] -15.5% | viability increase [3] 0.18% | viability [4] 96% | viability [5] 100% | inhibition [6] 1.91% | RAM network inhibition [7] 3.5%

O=C(NCCc1ccc(Cl)cc1)C1CC(=O)N(C2CCCCC2)C1 (configuration not stated)
inactive: growth inhibition [1] -4.04% | growth inhibition [2] -5.98% | viability increase [3] -0.99% | viability [4] 94.6% | viability [5] 101% | inhibition [6] 1.06% | RAM network inhibition [7] 0.58%

COc1ccc(C2NC(=O)c3n[nH]c(C)c32)c(OC)c1 (configuration not stated)
inactive: growth inhibition [1] -1.65% | growth inhibition [2] 7.6% | viability increase [3] -0.95% | viability [4] 102% | viability [5] 103% | inhibition [6] 2.85% | RAM network inhibition [7] 3.42%

COC(=O)C(C)Sc1nnc(Cc2cc(=O)[nH]c(=O)[nH]2)n1-c1ccc(Cl)cc1 (configuration not stated)
inactive: growth inhibition [1] -13.7% | growth inhibition [2] -7.63% | viability increase [3] -1.15% | viability [4] 104% | viability [5] 95.6% | inhibition [6] 1.97% | RAM network inhibition [7] 1%

COc1cccc(C(=O)NCCn2ccc3ccccc32)c1
inactive: growth inhibition [1] -0.9% | growth inhibition [2] -3.15% | viability increase [3] -1.6% | viability [4] 95.3% | viability [5] 90.6% | inhibition [6] 0.825% | RAM network inhibition [7] 2.48%

Cc1ccc(-c2nn(CC(=O)O)c(=O)c3ccccc23)cc1
inactive: growth inhibition [1] -19.3% | growth inhibition [2] -13.9% | viability increase [3] 1.3% | viability [4] 104% | viability [5] 96.2% | inhibition [6] 2.12% | RAM network inhibition [7] 1.1%

O=C(CSc1nc2ncccc2[nH]1)NCc1ccccc1
inactive: growth inhibition [1] 0.36% | growth inhibition [2] 13.3% | viability increase [3] -0.06% | viability [4] 101% | viability [5] 86.9% | inhibition [6] 3.13% | RAM network inhibition [7] 3.93%

CC1(C)Oc2ccc3ccc(=O)oc3c2/C(=C/N)C1=O
inactive: growth inhibition [1] -6.37% | growth inhibition [2] -4.45% | viability increase [3] -4.51% | viability [4] 88.5% | viability [5] 81.7% | inhibition [6] 0.535% | RAM network inhibition [7] -0.57%

CCSc1nnc(Cc2cc(=O)[nH]c(=O)[nH]2)n1-c1ccc(Cl)cc1
inactive: growth inhibition [1] -15.2% | growth inhibition [2] -10% | viability increase [3] -0.84% | viability [4] 104% | viability [5] 102% | inhibition [6] 1.5% | RAM network inhibition [7] -0.99%

CCOCCCNC(=O)C(NC(=O)c1ccc2c(c1)OCO2)c1ccc(OC)cc1 (configuration not stated)
inactive: growth inhibition [1] -12.5% | growth inhibition [2] -24.3% | viability increase [3] -2% | viability [4] 101% | viability [5] 96.3% | inhibition [6] 1.6% | RAM network inhibition [7] 3.11%

Cc1cc(C)cc(N(CC(=O)Nc2c(C)n(C)n(-c3ccccc3)c2=O)S(C)(=O)=O)c1
inactive: growth inhibition [1] -11.3% | growth inhibition [2] -11.2% | viability increase [3] -1.95% | viability [4] 96.2% | viability [5] 93.2% | inhibition [6] 0.71% | RAM network inhibition [7] 2.45%

C=CCSC1=NC(N)=C(C#N)C2(CCCCC2)C1C(N)=O (configuration not stated)
inactive: growth inhibition [1] -4.98% | growth inhibition [2] 2.22% | viability increase [3] -1.39% | viability [4] 92.5% | viability [5] 96.6% | inhibition [6] 0.77% | RAM network inhibition [7] 2.04%

CCC(C)Sc1nc2c([nH]c3ccccc32)c(=O)n1C (configuration not stated)
inactive: growth inhibition [1] -16.9% | growth inhibition [2] -15.8% | viability increase [3] -4.85% | viability [4] 72.4% | viability [5] 70.6% | inhibition [6] 2.48% | RAM network inhibition [7] 3.48%

O=C(CSc1ccccc1)NCc1cccnc1
inactive: growth inhibition [1] -4.86% | growth inhibition [2] -3.68% | viability increase [3] -1.64% | viability [4] 99.5% | viability [5] 97% | inhibition [6] 0.995% | RAM network inhibition [7] 0.53%

COc1ccc(NC(=O)CSc2nnc(Cn3c(=O)sc4ccccc43)n2C)cc1
inactive: growth inhibition [1] -3.85% | growth inhibition [2] 7.49% | viability increase [3] -4.99% | viability [4] 111% | viability [5] 98.4% | inhibition [6] 2.43% | RAM network inhibition [7] 1.51%

COc1cccc(C2CC(c3ccccc3C)n3nc(N)nc3N2)c1 (configuration not stated)
inactive: growth inhibition [1] -7.81% | growth inhibition [2] 7.97% | viability increase [3] -2.32% | viability [4] 107% | viability [5] 86.5% | inhibition [6] 0.35% | RAM network inhibition [7] 8.21%

C#CC(C)(C)NC(=O)CSc1nc2c(c(=O)n(C)c(=O)n2C)n1CCCC
inactive: growth inhibition [1] -15.3% | growth inhibition [2] -13.7% | viability increase [3] 1.86% | viability [4] 102% | viability [5] 89.4% | inhibition [6] 2.11% | RAM network inhibition [7] 1.45%

CC1CCN(C(=O)CSc2ccc3nnc(-c4cccc(F)c4)n3n2)CC1
inactive: growth inhibition [1] -0.835% | growth inhibition [2] -0.735% | viability increase [3] -3.12% | viability [4] 79.5% | viability [5] 81.3% | inhibition [6] 0.67% | RAM network inhibition [7] -1.03%

Cc1ccc(-c2nc(CS(=O)CC(=O)NCCCN3CC(C)CC(C)C3)c(C)o2)cc1 (configuration not stated)
inactive: growth inhibition [1] -14.2% | growth inhibition [2] -13.2% | viability increase [3] -4.27% | viability [4] 77.5% | viability [5] 79.1% | inhibition [6] 0.255% | RAM network inhibition [7] 2.65%

COc1ccc(Cc2nc(-c3cccs3)no2)cc1OC
inactive: growth inhibition [1] 1.64% | growth inhibition [2] 5.25% | viability increase [3] 0.92% | viability [4] 76.8% | viability [5] 80.9% | inhibition [6] 1.62% | RAM network inhibition [7] 7.4%

O=C(C1CCN(S(=O)(=O)c2cccc3cccnc23)CC1)N1CCn2c1nc1ccccc12
inactive: growth inhibition [1] -1.95% | growth inhibition [2] -3.35% | viability increase [3] -1.86% | viability [4] 87.7% | viability [5] 83.2% | inhibition [6] 2.52% | RAM network inhibition [7] -1.55%

COc1ccccc1NC(=O)c1ccc(N)cc1
inactive: growth inhibition [1] -2% | growth inhibition [2] -2.66% | viability increase [3] 0.45% | viability [4] 105% | viability [5] 103% | inhibition [6] 2.87% | RAM network inhibition [7] 2.74%

CCCc1cc(C(=O)Nc2cc(Br)ccc2O)no1
inactive: growth inhibition [1] -4.99% | growth inhibition [2] -3.92% | viability increase [3] -4.83% | viability [4] 89% | viability [5] 88.1% | inhibition [6] 2.76% | RAM network inhibition [7] 5.97%

Oc1c(C(c2ccccc2)N2CCN(Cc3ccccc3)CC2)sc2ncnn12 (configuration not stated)
inactive: growth inhibition [1] -6.68% | growth inhibition [2] -5.08% | viability increase [3] 1.62% | viability [4] 89.7% | viability [5] 84.7% | inhibition [6] 1.79% | RAM network inhibition [7] 0.68%

CC(C)OC(=O)CSc1nnc(-c2ccc(Cl)cc2)n1N
inactive: growth inhibition [1] -3.53% | growth inhibition [2] -8.84% | viability increase [3] -0.58% | viability [4] 97.2% | viability [5] 95.7% | inhibition [6] 2.38% | RAM network inhibition [7] 5.48%

O=c1oc(-c2cccnc2)nc2ccccc12
inactive: growth inhibition [1] -8.07% | growth inhibition [2] -3.38% | viability increase [3] -0.21% | viability [4] 107% | viability [5] 96.1% | inhibition [6] 0.595% | RAM network inhibition [7] -0.11%

Cc1cc(NC(=O)CSc2cn(CCNC(=O)c3ccccc3)c3ccccc23)no1
inactive: growth inhibition [1] -3.29% | growth inhibition [2] -0.585% | viability increase [3] -0.97% | viability [4] 88.1% | viability [5] 88.7% | inhibition [6] 3.04% | RAM network inhibition [7] 6.89%

CCCCCn1c(N(C)Cc2ccccc2)nc2c1c(=O)[nH]c(=O)n2C
inactive: growth inhibition [1] -4.46% | growth inhibition [2] -2.36% | viability increase [3] -0.81% | viability [4] 74% | viability [5] 69.3% | inhibition [6] 0.435% | RAM network inhibition [7] 1.07%
